Experimental data reported in ChEMBL document CHEMBL1649278, “Characterization of a new metallo-beta-lactamase gene, bla(NDM-1), and a novel erythromycin esterase gene carried on a unique genetic structure in Klebsiella pneumoniae sequence type 14 from India” (2009).
Converted amounts (≈) assume the structure as drawn.

How the values were obtained:
Escherichia coli [1] = experiment: Antibacterial activity against Escherichia coli J53 by Etest method; assay type: functional
Escherichia coli [2] = experiment: Antibacterial activity against Escherichia coli TOP10 by Etest method; assay type: functional
Klebsiella pneumoniae [3] = experiment: Antibacterial activity against Klebsiella pneumoniae 05-560 by Etest method; assay type: functional
Escherichia coli [4] = experiment: Antibacterial activity against Escherichia coli J53 harboring beta-lactamase NDM-1 by Etest method; assay type: functional
Outline: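 Transconjugant of E. coli J53 recipient, mated with donor on blood agar without selection for 18 h. Selected on MacConkey agar with sodium azide (100 μg/ml) plus ceftazidime (8 μg/ml). Transfer confirmed by indole test and PCR for the MBL gene. Susceptibility read by Etest.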

Escherichia coli [5] = experiment: Antibacterial activity against Escherichia coli NF-NDM-1 by Etest method; assay type: functional
Escherichia coli [6] = experiment: Antibacterial activity against Escherichia coli TOP10 harboring beta-lactamase NDM-1 by Etest method; assay type: functional
Outline: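 Fragments from BamHI, EcoRI or HindIII digests of K. pneumoniae 05-506 DNA were cloned into vector pK18 and electroporated into E. coli TOP10. Transformants were selected on LB agar with X-gal (30 μg/ml), ceftazidime (6 μg/ml) and kanamycin (25 μg/ml). Susceptibility read by Etest.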

Klebsiella pneumoniae [7] = experiment: Ratio of Kcat to Km for Klebsiella pneumoniae 05-560 beta-lactamase IMP1
Klebsiella pneumoniae [8] = experiment: Activity of Klebsiella pneumoniae 05-560 beta-lactamase IMP1 by spectrophotometry

SMILES | MIC (Escherichia coli [1]) | MIC (Escherichia coli [2]) | MIC (Klebsiella pneumoniae [3]) | MIC (Escherichia coli [4]) | MIC (Escherichia coli [5]) | MIC (Escherichia coli [6]) | kcat/Km (Klebsiella pneumoniae [7]) | Km (Klebsiella pneumoniae [8]) | kcat (Klebsiella pneumoniae [8])
C[C@@H](O)[C@H]1C(=O)N2C(C(=O)O)=C(S[C@@H]3CN[C@H](C(=O)Nc4cccc(C(=O)O)c4)C3)[C@H](C)[C@H]12 | 0.5 µg/mL (≈ 1.05 µM) | 0.125 µg/mL (≈ 0.263 µM) | > 256 µg/mL | > 32 µg/mL | > 32 µg/mL | 24 µg/mL (≈ 50.5 µM) |  |  | 
CO/N=C(\C(=O)N[C@@H]1C(=O)N2C(C(=O)[O-])=C(C[N+]3(C)CCCC3)CS[C@H]12)c1csc(N)n1 |  |  | > 256 µg/mL | 24 µg/mL (≈ 49.9 µM) | 24 µg/mL (≈ 49.9 µM) | 8 µg/mL (≈ 16.6 µM) | 660000 M⁻¹ s⁻¹ | 11 µM | 7 s⁻¹
CC1(C)S[C@@H]2[C@H](NC(=O)Cc3ccccc3)C(=O)N2[C@H]1C(=O)O |  |  |  |  |  |  | 620000 M⁻¹ s⁻¹ | 520 µM | 320 s⁻¹
CC1(C)S[C@@H]2[C@H](NC(=O)[C@H](N)c3ccccc3)C(=O)N2[C@H]1C(=O)O [AMPICILLIN] | 4 µg/mL (≈ 11.4 µM) | 12 µg/mL (≈ 34.3 µM) | > 256 µg/mL | > 256 µg/mL | > 256 µg/mL | > 256 µg/mL | 4.8e+06 M⁻¹ s⁻¹ | 200 µM | 950 s⁻¹
C[C@H]1[C@H](NC(=O)/C(=N\OC(C)(C)C(=O)O)c2csc(N)n2)C(=O)N1S(=O)(=O)O [AZTREONAM] |  |  | > 256 µg/mL | 24 µg/mL (≈ 55.1 µM) | 24 µg/mL (≈ 55.1 µM) | 0.25 µg/mL (≈ 0.574 µM) | < 100 M⁻¹ s⁻¹ | > 1000 µM | > 0.01 s⁻¹
CO/N=C(\C(=O)N[C@@H]1C(=O)N2C(C(=O)O)=C(COC(C)=O)CS[C@H]12)c1csc(N)n1 [CEFOTAXIME] | 0.064 µg/mL (≈ 0.141 µM) | 0.125 µg/mL (≈ 0.274 µM) | > 256 µg/mL | > 256 µg/mL | > 256 µg/mL | > 256 µg/mL | 350000 M⁻¹ s⁻¹ | 4 µM | 1.3 s⁻¹
CO[C@@]1(NC(=O)Cc2cccs2)C(=O)N2C(C(=O)O)=C(COC(N)=O)CS[C@@H]21 [CEFOXITIN] | 2 µg/mL (≈ 4.68 µM) | 4 µg/mL (≈ 9.36 µM) | > 256 µg/mL | > 256 µg/mL | > 256 µg/mL | > 256 µg/mL | 2e+06 M⁻¹ s⁻¹ |  | 
CC(C)(O/N=C(\C(=O)N[C@@H]1C(=O)N2C(C(=O)[O-])=C(C[n+]3ccccc3)CS[C@H]12)c1csc(N)n1)C(=O)O [CEFTAZIDIME] | 0.125 µg/mL (≈ 0.229 µM) | 1 µg/mL (≈ 1.83 µM) | > 256 µg/mL | > 256 µg/mL | > 256 µg/mL | > 256 µg/mL | 180000 M⁻¹ s⁻¹ | 44 µM | 8 s⁻¹
